In ChEMBL document CHEMBL1811765, “Synthesis, biological evaluation, and molecular modeling of cinnamic acyl sulfonamide derivatives as novel antitubulin agents” (Bioorg Med Chem, 2011):
Converted amounts (≈) assume the structure as drawn.

Experiments:
[1] = Inhibition of bovine brain tubulin polymerization after 20 mins by turbidimetric analysis; parameters: species or system Bos taurus
How it was run: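 Tubulin at 10 µM in glutamate buffer was preincubated with varying compound concentrations at 30 °C, then cooled to 0 °C. GTP was added, the mix moved to 0 °C cuvettes and warmed to 30 °C, and assembly was followed turbidimetrically.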

B16-F10 [2] = assay: Antiproliferative activity against mouse B16F10 cells after 48 hrs by MTT based ELISA assay; assay type: functional, cell-based; conditions: B16-F10, 48 h
How it was run: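 B16-F10 cells grown to log phase in RPMI 1640 with 10% FBS, seeded at 2 × 10⁴ cells/mL and incubated 24 h at 37 °C, 5% CO₂ before treatment. Read-out was absorbance at 570 nm after an overnight incubation at 37 °C. Three replicate wells per concentration, each assay run at least three times. IC50 reported.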

B16-F10 [3] = assay: Cell cycle arrest in mouse B16F10 cells assessed as accumulation at G0/G1 phase at 1 ug/ml after 24 hrs by flow cytometry analysis (reference value: 48.57%); assay type: functional
B16-F10 [4] = assay: Cell cycle arrest in mouse B16F10 cells assessed as accumulation at S phase at 1 ug/ml after 24 hrs by flow cytometry analysis (reference value: 9.40%); assay type: functional
B16-F10 [5] = assay: Cell cycle arrest in mouse B16F10 cells assessed as accumulation at G2/M phase at 1 ug/ml after 24 hrs by flow cytometry analysis (reference value: 17.03%); assay type: functional
B16-F10 [6] = assay: Cell cycle arrest in mouse B16F10 cells assessed as accumulation at S phase at 5 ug/ml after 24 hrs by flow cytometry analysis (reference value: 9.40%); assay type: functional
B16-F10 [7] = assay: Cell cycle arrest in mouse B16F10 cells assessed as accumulation at G2/M phase at 5 ug/ml after 24 hrs by flow cytometry analysis (reference value: 17.03%); assay type: functional
B16-F10 [8] = assay: Cell cycle arrest in mouse B16F10 cells assessed as accumulation at G0/G1 phase at 5 ug/ml after 24 hrs by flow cytometry analysis (reference value: 48.57%); assay type: functional

| SMILES | IC50 [1] [µg/mL] | IC50 (B16-F10 [2]) [µg/mL] | other results |
| --- | --- | --- | --- |
| COc1ccc(/C=C/C(=O)NS(=O)(=O)c2ccc(Cl)cc2)cc1 | 52 (≈ 148 µM) | 5.3 (≈ 15.1 µM) | – |
| CN(C)c1ccc(/C=C/C(=O)NS(=O)(=O)c2ccc(F)cc2)cc1 | 10 (≈ 28.7 µM) | 2.3 (≈ 6.6 µM) | – |
| COc1cc2c(c(OC)c1OC)-c1ccc(OC)c(=O)cc1[C@@H](NC(C)=O)CC2 [COLCHICINE] | – | – | Activity (B16-F10 [3]): 1.58%; Activity (B16-F10 [4]): 1.3%; Activity (B16-F10 [5]): 61.11% |
| O=C(/C=C/c1ccc(Cl)cc1)NS(=O)(=O)c1ccc(Br)cc1 | 10.8 (≈ 27 µM) | 2.8 (≈ 6.99 µM) | – |
| O=C(/C=C/c1ccc(F)cc1)NS(=O)(=O)c1ccccc1 | 4.5 (≈ 14.7 µM) | 2.1 (≈ 6.88 µM) | – |
| O=C(/C=C/c1ccc(Cl)cc1)NS(=O)(=O)c1ccc(F)cc1 | 8.9 (≈ 26.2 µM) | 2 (≈ 5.89 µM) | – |
| COc1ccc(/C=C/C(=O)NS(=O)(=O)c2ccccc2)cc1 | 160 (≈ 504 µM) | 13.2 (≈ 41.6 µM) | – |
| O=C(/C=C/c1ccccc1[N+](=O)[O-])NS(=O)(=O)c1ccccc1 | 74 (≈ 223 µM) | 6 (≈ 18.1 µM) | – |
| O=C(/C=C/c1ccc([N+](=O)[O-])cc1)NS(=O)(=O)c1ccc(F)cc1 | 6.3 (≈ 18 µM) | 2.2 (≈ 6.28 µM) | – |
| O=C(/C=C/c1ccc(F)cc1)NS(=O)(=O)c1ccc(Cl)cc1 | 4.5 (≈ 13.2 µM) | 2.6 (≈ 7.65 µM) | – |
| O=C(/C=C/c1ccc(F)cc1)NS(=O)(=O)c1ccc(Br)cc1 | 14.7 (≈ 38.3 µM) | 2.8 (≈ 7.29 µM) | – |
| O=C(/C=C/c1ccccc1)NS(=O)(=O)c1ccccc1 | 37 (≈ 129 µM) | 3.5 (≈ 12.2 µM) | – |
| CN(C)c1ccc(/C=C/C(=O)NS(=O)(=O)c2ccccc2)cc1 | 26 (≈ 78.7 µM) | 2.3 (≈ 6.96 µM) | – |
| Cc1ccc(S(=O)(=O)NC(=O)/C=C/c2ccc([N+](=O)[O-])cc2)cc1 | 151 (≈ 436 µM) | 13.5 (≈ 39 µM) | – |
| CN(C)c1ccc(/C=C/C(=O)NS(=O)(=O)c2ccc(Br)cc2)cc1 | 34 (≈ 83.1 µM) | 4.2 (≈ 10.3 µM) | – |
| O=C(/C=C/c1ccc([N+](=O)[O-])cc1)NS(=O)(=O)c1ccccc1 | 50 (≈ 150 µM) | 4.8 (≈ 14.4 µM) | – |
| O=C(/C=C/c1ccc(Br)cc1)NS(=O)(=O)c1ccccc1 | 74 (≈ 202 µM) | 3.9 (≈ 10.6 µM) | – |
| O=C(/C=C/c1ccc(F)cc1)NS(=O)(=O)c1ccc(F)cc1 | 2.4 (≈ 7.42 µM) | 0.8 (≈ 2.47 µM) | Activity (B16-F10 [3]): 26.7%; Activity (B16-F10 [6]): 4.22%; Activity (B16-F10 [4]): 9.08%; Activity (B16-F10 [7]): 49%; Activity (B16-F10 [5]): 30.21%; Activity (B16-F10 [8]): 5.65% |
| O=C(/C=C/c1ccc([N+](=O)[O-])cc1)NS(=O)(=O)c1ccc(Br)cc1 | 163 (≈ 396 µM) | 13.9 (≈ 33.8 µM) | – |
| Cc1ccc(S(=O)(=O)NC(=O)/C=C/c2ccc(Cl)cc2)cc1 | 30 (≈ 89.3 µM) | 4.6 (≈ 13.7 µM) | – |
| Cc1ccc(S(=O)(=O)NC(=O)/C=C/c2ccc(Br)cc2)cc1 | 137 (≈ 360 µM) | 12.1 (≈ 31.8 µM) | – |

| SMILES | IC50 [1] [µg/mL] | IC50 (B16-F10 [2]) [µg/mL] | other results |
| --- | --- | --- | --- |
| O=C(/C=C/c1ccccc1)NS(=O)(=O)c1ccc(Cl)cc1 | 14.8 (≈ 46 µM) | 2.2 (≈ 6.84 µM) | – |
| COc1ccc(/C=C/C(=O)NS(=O)(=O)c2ccc(F)cc2)cc1 | 45 (≈ 134 µM) | 5.1 (≈ 15.2 µM) | – |
| O=C(/C=C/c1ccccc1)NS(=O)(=O)c1ccc(Br)cc1 | 63 (≈ 172 µM) | 3.9 (≈ 10.6 µM) | – |
| Cc1ccc(S(=O)(=O)NC(=O)/C=C/c2ccccc2)cc1 | 152 (≈ 504 µM) | 13.8 (≈ 45.8 µM) | – |
| O=C(/C=C/c1ccc(Br)cc1)NS(=O)(=O)c1ccc(Br)cc1 | 53 (≈ 119 µM) | 5.1 (≈ 11.5 µM) | – |
| O=C(/C=C/c1ccc([N+](=O)[O-])cc1)NS(=O)(=O)c1ccc(Cl)cc1 | 134 (≈ 365 µM) | 13.7 (≈ 37.4 µM) | – |
| O=C(/C=C/c1ccc(Cl)cc1)NS(=O)(=O)c1ccc(Cl)cc1 | 9.3 (≈ 26.1 µM) | 2.5 (≈ 7.02 µM) | – |
| O=C(/C=C/c1ccc(Cl)cc1)NS(=O)(=O)c1ccccc1 | 15.3 (≈ 47.5 µM) | 2.2 (≈ 6.84 µM) | – |
| O=C(/C=C/c1ccccc1[N+](=O)[O-])NS(=O)(=O)c1ccc(Cl)cc1 | 78 (≈ 213 µM) | 6.6 (≈ 18 µM) | – |
| CN(C)c1ccc(/C=C/C(=O)NS(=O)(=O)c2ccc(Cl)cc2)cc1 | 14 (≈ 38.4 µM) | 2.8 (≈ 7.67 µM) | – |
| Cc1ccc(S(=O)(=O)NC(=O)/C=C/c2ccccc2[N+](=O)[O-])cc1 | 102 (≈ 294 µM) | 10.3 (≈ 29.7 µM) | – |
| COc1ccc(/C=C/C(=O)NS(=O)(=O)c2ccc(C)cc2)cc1 | 146 (≈ 441 µM) | 12.2 (≈ 36.8 µM) | – |
| O=C(/C=C/c1ccc(Br)cc1)NS(=O)(=O)c1ccc(Cl)cc1 | 55 (≈ 137 µM) | 5.2 (≈ 13 µM) | – |
| O=C(/C=C/c1ccc(Br)cc1)NS(=O)(=O)c1ccc(F)cc1 | 3.8 (≈ 9.89 µM) | 1.2 (≈ 3.12 µM) | – |
| O=C(/C=C/c1ccccc1)NS(=O)(=O)c1ccc(F)cc1 | 4.5 (≈ 14.7 µM) | 2.1 (≈ 6.88 µM) | – |
| Cc1ccc(S(=O)(=O)NC(=O)/C=C/c2ccc(N(C)C)cc2)cc1 | 37 (≈ 107 µM) | 4.3 (≈ 12.5 µM) | – |
| O=C(/C=C/c1ccccc1[N+](=O)[O-])NS(=O)(=O)c1ccc(Br)cc1 | 134 (≈ 326 µM) | 12.6 (≈ 30.6 µM) | – |
| COc1ccc(/C=C/C(=O)NS(=O)(=O)c2ccc(Br)cc2)cc1 | 53 (≈ 134 µM) | 5.8 (≈ 14.6 µM) | – |
| O=C(/C=C/c1ccccc1[N+](=O)[O-])NS(=O)(=O)c1ccc(F)cc1 | 69 (≈ 197 µM) | 6 (≈ 17.1 µM) | – |
| COc1ccc(/C=C\c2cc(OC)c(OC)c(OC)c2)cc1O [COMBRETASTATIN A4] | 0.7 (≈ 2.21 µM) | – | – |
| Cc1ccc(S(=O)(=O)NC(=O)/C=C/c2ccc(F)cc2)cc1 | 40 (≈ 125 µM) | 4.8 (≈ 15 µM) | – |
